# Only some compounds are listed: those with a hit (about 1.9% of all), similar ones and a draw of the others.
# pCIP destab = p/CIP protein destabilization. Q05BA5. F442A p/CIP-EGFP cells, EGFP fluorescence, 16 h. decrease of EGFP signal, % at 10 µM. actives 0.01% (n = 290,000). AID 1984;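 active = EGFP signal decrease of at least 30% at 10 µM or well 3 SD below plate mean, unless failing retest; inactive = the rest, including hits failing retest or dose response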
# core dimer inh = HCV core protein dimerization inhibition; actives 0.33% (n = 300,000); inhibition, % at 5 µM; TR-FRET GST/Flag-core106 dimerization, 1536-well;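 active = inhibition above the mean of all tested compounds plus 3 SD, set per screening campaign, cut at about 45% in these data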
#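 Test system: GST/Flag-tagged HCV core106 proteins; Medium: KF-containing HEPES buffer, pH 7.45, DTT, CHAPS, BSA; Times: compound-protein-antibody incubation 4 h at 22.5 °C; Detection: TR-FRET 671 and 617 nm emission; Benchmarks: wells lacking GST-core106 and wells with excess unlabelled core106.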
# DNA FID counter-1 = displaces DNA intercalator in HCV helicase counter-screen | actives 0.17% (n = 290,000) | inhibition, % at 7.9 µM | DNA fluorescent intercalator displacement, fluorescence;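 note: 0% = vehicle and 100% = reference compound; higher means more ethidium bromide displaced from hairpin DNA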
# HCV NS3 hel inh = inhibitors of Hepatitis C virus NS3 helicase. NS3 helicase DNA unwinding, Cy5 molecular beacon fluorescence. inhibition, % at 10.9 µM. actives 0.56% (n = 290,000). AID 1800;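 active = inhibition above the mean of all tested compounds plus 3 SD, set per campaign, cut at about 35% in these data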;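 note: 0% = DMSO wells and 100% = thioflavine S control wells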
#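 System: NS3 helicase fragment of HCV / Schedule: 1 h at 25 °C / Control set: DMSO alone as 0% and 110 µM thioflavine S as 100% / Reagent: Cy5/quencher beacon DNA duplex and ATP to start / Technique: Cy5 fluorescence / Replication: singlicate / Evaluation: % inhibition of end-to-start signal ratio versus controls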
# GPR7 antag = blocks human GPR7 receptor signaling | P48145 | GPR7-expressing cells, fluorescence antagonist assay | inhibition, % at 4.4 µM | actives 1.1% (n = 290,000) | AID 1861; in the data active = inhibition above about 16%, passing the limit was not always enough;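 note: cells stimulated with the agonist NPW; 0% = agonist with vehicle and 100% = vehicle without agonist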
# NS3 helicase cf = confirmation of Hepatitis C virus NS3 helicase inhibitors; shares compounds with HCV NS3 hel inh; NS3 helicase DNA unwinding, Cy5 molecular beacon fluorescence; inhibition, % at 10.9 µM; actives 31% (n = 1,600);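 active = inhibition above the mean of all tested compounds plus 3 SD, cutoff set per campaign, cut at about 36% in these data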
# DNA FID counter-2 = counter-screen for HCV NS3 helicase inhibitors: DNA intercalator displacement | shares compounds with HCV NS3 hel inh | DNA fluorescent intercalator displacement, fluorescence | inhibition, % at 7.9 µM | actives 4% (n = 1,600);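 note: 0% = vehicle and 100% = reference compound; higher means more displacement of ethidium bromide from the DNA hairpin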
# DNA FID DR = displaces fluorescent intercalator from DNA, HCV helicase counter-screen; shares compounds with HCV NS3 hel inh; fluorescent intercalator displacement from DNA, fluorescence; IC50, µM; 120 tested, under 10 active; AID 2172; call rule not given here
# * hit, by the source's call; . = no result given. Cut-off read from the data, not from the text of the source, unless noted: active = inhibition above about 37%; inactive = the rest.
SMILES,pCIP destab,core dimer inh,DNA FID counter-1,HCV NS3 hel inh,GPR7 antag,NS3 helicase cf,DNA FID counter-2,others
Cc1cccc(N(C(=O)Cn2nnc3ccccc32)C(C(=O)NCc2ccco2)c2ccncc2)c1 (configuration not stated),-4,-2,-29,-3,-7,.,.,
Cc1nn(C)c(C)c1S(=O)(=O)N(CC(=O)NCCCOC(C)C)c1ccc(C(C)C)cc1,-9,0,-30,4,-7,.,.,
Oc1c(Cl)cc(Cl)cc1/C=N/NC(=S)NC1CC2C=CC1C2 (configuration not stated),-7,11,-17,48*,-15,52*,8,DNA FID DR=>79
Cc1c(C)c(C)c(CO/N=C/c2cccs2)c(C)c1C,0,-1,-16,-1,2,.,.,
CC(=O)/C(=N/Nc1ccccc1Cl)Sc1nnc(C(O)c2ccccc2)n1-c1ccccc1 (configuration not stated),-5,10,-10,-7,1,.,.,
COc1cccc(NC(=O)CN2C(=O)NC(C)(c3ccc(C)cc3)C2=O)c1 (configuration not stated),-1,1,-22,-13,9,.,.,
Cc1cc(Nc2ccc(Cl)cc2)nc(NCc2ccccc2)n1,8,-9,18,-68,4,.,.,
Cc1ccc(S(=O)(=O)N2CCN(C3CC(=O)N(Cc4ccccc4)C3=O)CC2)cc1C (configuration not stated),3,1,-28,-13,-4,.,.,
N#CC1=C(S)N(c2ccccc2)C(c2ccc(-c3cccc(Cl)c3)o2)NC1=O (configuration not stated),-16,32,-15,36*,3,60*,2,
COC(=O)CN1C(=S)N(C)C(=O)/C1=C/c1cccs1,9,-12,-20,3,3,.,.,
COCCN(C(=O)CNC(=O)c1ccco1)C(C(=O)NC1CCCC1)c1ccccc1 (configuration not stated),-2,1,-18,11,-4,.,.,
COc1ccc(/C=C2\N=C(C)OC2=O)cc1OC,-9,-15,-11,38*,-1,-13,18,
COC/C=C/C1=CC2=CC(=O)C(C)(OC(=O)c3cccs3)C(=O)C2=CO1 (configuration not stated),.,42,.,.,.,.,.,
CCOC(=O)c1cnc2c(ccc3ccccc32)c1NCCN(C)C,-9,3,46*,36*,-3,7,75*,
N=C1CCC(=N)c2c1c(O)c1ccccc1c2O,1,-23,-7,43*,-3,50*,1,
Cc1cc(Cl)n2c(nc3cc(F)c(F)cc32)c1C#N,-12,.,-4,6,6,.,.,
COc1ccc2ccccc2c1C(=O)/C=C\c1ccoc1,1,21,-20,55*,-10,9,4,
CCOC(=O)CC(=O)CSc1nc(N)c(C#N)c(-c2ccc(F)cc2)c1C#N,4,4,-4,57*,0,-3,5,
Cc1ccc(NC(=O)C2CC(=O)n3c(nc4ccccc43)N2)cc1 (configuration not stated),-9,-8,-2,3,9,.,.,
CCCOc1ccc(-c2nc(SCc3ccccc3)[nH]c(=O)c2C#N)cc1OC,-6,22,-20,36*,-10,91*,-14,DNA FID DR=>79
CCNc1nnc(-c2ccc(C)cc2)o1,-2,0,2,52*,-5,4,2,
CCCOc1ccccc1NC(=O)Nc1ccccc1Cl,-9,-5,-6,4,-13,.,.,
Cc1ccc(S(=O)(=O)N(CC2CO2)c2cc(Cl)ccc2Cl)cc1 (configuration not stated),-9,7,-28,-2,-8,.,.,
NNc1nc2c(-c3cccc(C(F)(F)F)c3)nnn2c2ccccc12,-17,.,3,43*,0,0,17,
N#CCCN=C(NS(=O)(=O)c1ccccc1)c1ccccc1,-17,-20,-14,34,-13,.,.,
Cc1ccccc1OCCSc1nc2ncnc(N)c2[nH]1,-1,13,-1,-15,-10,.,.,
CC1CC(C)CN(S(=O)(=O)c2ccc(C(=O)N3CCCC3)cc2)C1 (configuration not stated),9,2,-31,-14,-1,.,.,

# Assay outcomes deposited in PubChem BioAssay by several laboratories.
